Assay results: ChEMBL document CHEMBL4425095, “Novel Cephalosporins Selectively Active on Nonreplicating Mycobacterium tuberculosis” (J Med Chem, 2016)

System: Mycobacterium tuberculosis
Assay: Antibacterial activity against replicating Mycobacterium bovis BCG measured at OD580 = 0.01
Type: functional
Conditions: variant bovis BCG
Outline: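 Replicating organisms in the paper's earlier-described bacteriologic medium; 200 μL of cells at OD580 0.01 exposed to DMSO vehicle or drug in 96-well plates; growth read by optical density.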

Row | Compound | MIC90 [µg/mL]
1 | CC1=C(c2nc(C)no2)N2C(=O)[C@@H](NC(=O)COc3ccccc3)[C@H]2SC1 | > 100
2 | CCCOC(=O)C1=C(C)CS[C@@H]2[C@H](NC(=O)COc3ccccc3)C(=O)N12 | > 100
